Measurements collected from several papers.
Lines come from different studies, so protocols differ.
Target: Ephrin type-A receptor 4 (EPHA4, Homo sapiens, UniProt P54764)

Structure (SMILES) | effect on | method | concentration | remaining binding
F[C@@H]1CCN(c2nccc(-c3cnn4ncccc34)n2)C1 | binding | – | 1 µM | 100%
O=C(Nc1c[nH]nc1C(=O)NC1CCNCC1)c1cc(F)cc(F)c1 | binding | competition with immobilised ligand | 1 µM | 100%
c1ccc(N2CCN(Cc3nc4ccccc4[nH]3)CC2)nc1 | cell-free assay | competition with immobilised ligand | 1 µM | 100%
CNC(=O)[C@@H]1CC[C@@H](n2c(-c3ccc4cnccc4c3)nc3ccc(C(=O)NCc4cccc(C(N)=O)c4)cc32)C1 | binding | competition with immobilised ligand | 1 µM | 98%
CNCc1ccccc1-c1csc([C@@H](C)Nc2nc(C)nc3cc(OC)c(OC)cc23)c1 | cell-free assay | competition with immobilised ligand | 1 µM | 79%
C[C@H]1CCN(c2nccc(-c3cnn4ncccc34)n2)C1 | binding | – | 1 µM | 86%
CC(=O)c1c(NS(C)(=O)=O)c2cc(-c3ccc(Cl)cc3)c(-c3ccc(Cl)cc3Cl)nc2n(C)c1=O | cell-free assay | competition with immobilised ligand | 1 µM | 98%
CN(C)c1nccc(-c2cnc3ncccn23)n1 | binding | – | 1 µM | 100%
NS(=O)(=O)c1cc(NC(=O)Cc2ccccc2)ccc1Oc1cccc(Cl)c1 | cell-free assay | competition with immobilised ligand | 1 µM | 97%
C=CC(=O)N1CCC(C(=O)NCC(=O)N2CCN(c3nc(-c4cnc(N)nc4C(F)F)nc(N4CCOCC4)n3)CC2)CC1 | binding | competition with immobilised ligand | 1 µM | 94%
CN(c1nccc(-c2cnn3ncccc23)n1)C1CC1 | binding | – | 1 µM | 100%
O=C(NCCCN1CCOCC1)c1ccc(Nc2ncc(Cl)c(-c3ccc(Cl)s3)n2)cc1 | binding | competition with immobilised ligand | 1 µM | 89%
CCN1CCN(Cc2ccc(C(=O)Nc3ccc(C)c(Oc4ccc5c(c4)CC(=O)N5)c3)cc2C(F)(F)F)CC1 | binding | competition with immobilised ligand | 1 µM | 100%
C[C@@H](c1ccc(-n2cnc3c(N)ncnc32)cc1)N1CCc2nn(C)c(Cc3ccccc3)c2C1=O | binding | competition with immobilised ligand | 0.1 µM | 97%
COc1ncc2cc3ccccc3nc2c1C#N | cell-free assay | competition with immobilised ligand | 5 µM | 100%
O=c1nc(-c2ccccn2)sc2ccccc12 | cell-free assay | competition with immobilised ligand | 1 µM | 100%
O=C(c1ccc(Nc2nccc(-c3cc4ccccc4s3)n2)cc1)N1CCC(N2CCCC2)CC1 | binding | competition with immobilised ligand | 1 µM | 91%
CC(=O)Nc1c(C(C)=O)c(=O)n(C)c2nc(-c3ccc(Cl)cc3Cl)c(-c3ccc(Cl)cc3)cc12 | cell-free assay | competition with immobilised ligand | 1 µM | 96%
N[C@@H]1CCN(c2nccc(-c3cnn4ncccc34)n2)C1 | binding | – | 1 µM | 97%
COc1cnc(Nc2cccc(S(N)(=O)=O)c2)nc1N1CCN(c2ccccc2)C(=O)C1 | binding | competition with immobilised ligand | 1 µM | 100%
CN(C)c1ncc(F)c(-c2cnn3ncccc23)n1 | binding | – | 1 µM | 100%
Cc1cnc(Nc2ccc(C(=O)N3CCC(N4CCCC4)CC3)cc2)nc1-c1cc2ccccc2s1 | binding | competition with immobilised ligand | 1 µM | 57%
